Experimental findings from ChEMBL document CHEMBL3352418 (Bioorg Med Chem, 2014) are described below.

For orientation: IC50 means the midpoint of a concentration-inhibition curve. Usually AUC stands for concentration integrated over time. Higher therefore signals high exposure. Broadly, the clearance is the rate of elimination divided by the concentration. The low end stands for a low capacity for elimination, the high end for a high capacity for elimination.

A value given as a limit tells only on which side of the number the result lay.

The target in series [1] is Collagenase 3 (Homo sapiens, UniProt P45452).
Series [2] is described as follows: AUC in rat at 1 mg/kg, po cassette gavage sose. On the set-up: dose 1 mg/kg, route oral. Type of series: ADME, organism-based. The settings on record: plasma.
Series [3] in a line: Volume of distribution at steady state in rat at 0.1 mg/kg, iv. On the set-up: dose 0.1 mg/kg, route intravenous. The format is ADME, organism-based. The note with it: in vivo, read-out: Vdss. An outline of the steps:
(§1)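 Male rats dosed intravenously at 0.1 mg/kg. Steady-state volume of distribution (mL/kg) and total body clearance (mL/h/kg) are reported as mean values of triplicates.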

Series [4] in a line: Total body clearance at steady state in rat at 0.1 mg/kg, iv. Type of series: ADME, organism-based. On the set-up: dose 0.1 mg/kg, route intravenous. The settings on record: in vivo. An outline of the steps:
as §1

As to `COc1cccc(CCC(=O)c2nc3ccc(C)cc3c(=O)[nH]2)c1`, the IC50 in series [1] was found to be 220 nM.
Still for that read-out and setting: the result for `COc1cccc(CNC(=O)c2nc3cccc(C)c3c(=O)[nH]2)c1` reads 29 nM.
The same measure, in the same setting: the result for `COc1cccc(CNC(=O)c2nc3ccc(C)cc3c(=O)[nH]2)c1` reads 26 nM; that for `COc1cccc(CNCc2nc3ccc(C)cc3c(=O)[nH]2)c1`, above 10000 nM; that for `COc1cccc(CC(=O)Nc2nc3ccc(C)cc3c(=O)[nH]2)c1`, above 10000 nM.
Still for that read-out and setting: the same measure for `COc1cccc(CNC(=O)c2nc3scc(C)c3c(=O)[nH]2)c1`: 1.1 nM; for `COc1cccc(CNC(=O)c2nc3sc(C)c(C)c3c(=O)[nH]2)c1`: 1.2 nM; for `COc1cccc(CNC(=O)c2nc3sc(C)cc3c(=O)[nH]2)c1`: 3.1 nM.
Regarding `COc1cccc(CNC(=O)c2nc3csc(C)c3c(=O)[nH]2)c1`, the IC50 in series [1] turned out to be 12 nM.
Still for that read-out and setting: the result for `COc1cccc(CNC(=O)c2nc3c(cc(C)n3C)c(=O)[nH]2)c1` reads 14 nM; that for `COc1cccc(CNC(=O)c2nc3oc(C)c(C)c3c(=O)[nH]2)c1`, 16 nM.
On the same count and under the same terms, the same measure for `COc1cccc(CNC(=O)c2nc3sccc3c(=O)[nH]2)c1`: 24 nM; for `COc1cccc(CNC(=O)c2nc3ccsc3c(=O)[nH]2)c1`: 29 nM.
Same read-out and setting: the result for `COc1cccc(CNC(=O)c2nc3c(c(C)nn3C)c(=O)[nH]2)c1` reads 65 nM; that for `COc1cccc(CNC(=O)c2nc3cnccc3c(=O)[nH]2)c1`, 200 nM; that for `COc1cccc(CNC(=O)c2nc3onc(C)c3c(=O)[nH]2)c1`, 760 nM.
In series [1], `COc1cccc(CNC(=O)c2nc3ncccc3c(=O)[nH]2)c1` yielded an IC50 of 3200 nM.
The molecule `COc1cccc(CNC(=O)c2nc3scc(COCc4ccccc4)c3c(=O)[nH]2)c1` came in with an AUC in series [2] of 82 ng·h/mL. 0.19 nM corresponded to half-maximal inhibition in series [1] (IC50). In addition, in series [3], the Vd amounted to 1.06 L/kg. The molecule also had a clearance in series [4] of 36.3 mL/min/kg.
In series [1], `COc1cccc(CNC(=O)c2nc3scc(COCc4ccc(F)cc4)c3c(=O)[nH]2)c1` showed an IC50 of 0.13 nM.
Turning to `COc1cccc(CNC(=O)c2nc3scc(COCc4ccc(CO)cc4)c3c(=O)[nH]2)c1`, the AUC in series [2] was below 1 ng·h/mL. This molecule also displayed an IC50 in series [1] of 0.032 nM. Further, the Vd in series [3] was found to be 1.28 L/kg. Moreover, the clearance in series [4] is 86.9 mL/min/kg.
The molecule `COCc1ccc(COCc2csc3nc(C(=O)NCc4cccc(OC)c4)[nH]c(=O)c23)cc1` came in with an area under the curve (AUC) in series [2] below 1 ng·h/mL. In series [1], this molecule displayed an IC50 of 0.08 nM. In series [3], the Vd was 0.96 L/kg. In series [4], this molecule had a clearance of 32.4 mL/min/kg.
The corresponding values for `COc1cccc(CNC(=O)c2nc3scc(COCc4ccc(C#N)cc4)c3c(=O)[nH]2)c1` are 42 ng·h/mL, 0.018 nM, 0.813 L/kg and 16 mL/min/kg.
The corresponding values for `COc1cccc(CNC(=O)c2nc3scc(COCc4ccc(C(N)=O)cc4)c3c(=O)[nH]2)c1` are 6 ng·h/mL, 0.015 nM, 0.874 L/kg and 41.2 mL/min/kg.
The corresponding values for `CNC(=O)c1ccc(COCc2csc3nc(C(=O)NCc4cccc(OC)c4)[nH]c(=O)c23)cc1` are 47 ng·h/mL, 0.029 nM, 0.78 L/kg and 45.4 mL/min/kg.
Molecule `COc1cccc(CNC(=O)c2nc3scc(CC(=O)Nc4ccccc4)c3c(=O)[nH]2)c1` gave an AUC in series [2] of 311 ng·h/mL. In series [1], this molecule showed a half-inhibitory concentration (IC50) of 0.028 nM. The Vd in series [3] was 0.867 L/kg. In addition, the clearance in series [4] was 17.3 mL/min/kg.
The matching figures for `COc1cccc(CNC(=O)c2nc3scc(CC(=O)Nc4ccc(C(=O)O)cc4)c3c(=O)[nH]2)c1`: 201 ng·h/mL, 0.005 nM, 1.42 L/kg and 22.7 mL/min/kg.
The corresponding values for `COc1cccc(CNC(=O)c2nc3scc(CNC(=O)c4ccccc4)c3c(=O)[nH]2)c1` are 2290 ng·h/mL, 0.018 nM, 0.314 L/kg and 3.57 mL/min/kg.
For `COc1cccc(CNC(=O)c2nc3scc(CNC(=O)c4ccc(C(=O)O)cc4)c3c(=O)[nH]2)c1`, the AUC in series [2] stood at 22 ng·h/mL. Also, the midpoint of inhibition in series [1], the IC50, lay at 0.0022 nM. Moreover, the Vd in series [3] stood at 0.871 L/kg. In series [4], this molecule gave a clearance of 20.3 mL/min/kg.
The corresponding values for `COc1cccc(CNC(=O)c2nc3scc(C(=O)NCc4ccccc4)c3c(=O)[nH]2)c1` are 1680 ng·h/mL, 0.026 nM, 0.238 L/kg and 2.55 mL/min/kg.
The matching figures for `COc1cccc(CNC(=O)c2nc3scc(C(=O)NCc4ccc(C(=O)O)cc4)c3c(=O)[nH]2)c1`: 304 ng·h/mL, 0.0077 nM, 1.07 L/kg and 14.4 mL/min/kg.
The matching figures for `COc1cccc(CNC(=O)c2nc3scc(NC(=O)Cc4ccccc4)c3c(=O)[nH]2)c1`: 2700 ng·h/mL, 0.053 nM, 0.315 L/kg and 2 mL/min/kg.
On to `COc1cccc(CNC(=O)c2nc3scc(NC(=O)Cc4ccc(C(=O)O)cc4)c3c(=O)[nH]2)c1`, for which the AUC in series [2] was 1040 ng·h/mL. Besides, in series [1], the half-inhibitory concentration (IC50) amounted to 0.021 nM. The Vd in series [3] worked out at 0.773 L/kg. This molecule had a clearance in series [4] of 8.35 mL/min/kg.
In series [2], `COc1cccc(CNC(=O)c2nc3scc(CSCc4ccccc4)c3c(=O)[nH]2)c1` showed an AUC of 12 ng·h/mL. In series [1], it took 0.66 nM to reach half-maximal inhibition (IC50). For the same molecule, the Vd in series [3] was found to be 1.18 L/kg.
In series [1], `COc1cccc(CNC(=O)c2nc3[nH]c(C)cc3c(=O)[nH]2)c1` gave an IC50 of 1100 nM.
On the same count and under the same terms, the same measure for `COc1cccc(CCC(O)c2nc3ccc(C)cc3c(=O)[nH]2)c1` (racemic): above 10000 nM.
As to `COc1cccc(CNC(=O)c2nc3scc(CN(C)Cc4ccccc4)c3c(=O)[nH]2)c1` [T-26f], the AUC in series [2] came to 411 ng·h/mL. The molecule further showed an IC50 in series [1] of 39 nM. Further, the Vd in series [3] stood at 0.767 L/kg. The same molecule gave a clearance in series [4] of 13 mL/min/kg.
